Bioassay records from PubChem.
DNMT1 inh: blocks human DNA methyltransferase DNMT1; P26358; DNMT1 molecular beacon, Hinp1I cleavage, fluorescence; inhibition (reported as % activation of signal), % at 10 µM; 360,000 tested, 0.83% active; AID 588458
LMPTP block: LMPTP (human) inhibition; P24666; recombinant LMPTP-A, OMFP fluorogenic substrate, fluorescence intensity; inhibition, % at 20 µM; 360,000 tested, 0.22% active; AID 651560;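 active = compounds that cut the enzyme signal by at least half of the control window in the single-dose screen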
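Assay system: LMPTP-A, protein tyrosine phosphatase of low molecular weight / Medium: pH 6.0 Bis-Tris buffer with DTT and Triton X-100 / Schedule: 50 min enzyme reaction at room temperature, protected from light / Measured by: endpoint fluorescence intensity from OMFP dephosphorylation / Read-out basis: % inhibition relative to no-enzyme and uninhibited control wells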
Scp-1 inhibitor: blocks human Scp-1 phosphatase activity; Q9GZU7; Recombinant Scp1, phosphopeptide, malachite green phosphate absorbance; inhibition, % at 20 µM; 340,000 tested, 0.88% active; AID 493091;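 active = inhibition above about 50% at 20 µM, limit read from the data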
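Material – SCP-1 phosphatase catalytic domain, residues 76-261 · Buffer or medium – Acidic Tris acetate buffer with magnesium and detergent · Also added – Phospho 17-mer peptide substrate · Compound – single 20 µM dose, 1% DMSO · Times – 45 min room-temperature reaction, 5 min colour, 30 min stabiliser · Technique – Phosphate-binding colour reagent, absorbance read at 630 nm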
SUMO1-SIM PPI: modulators of human SUMO1-mediated protein-protein interactions | P63165 | SUMO1 binding to a labelled peptide, TR-FRET, 1 h | inhibition, % at 20 µM | 360,000 tested, 0.33% active; in the data active = inhibition above about 37%
Target sequence (P63165 whole entry, looked up): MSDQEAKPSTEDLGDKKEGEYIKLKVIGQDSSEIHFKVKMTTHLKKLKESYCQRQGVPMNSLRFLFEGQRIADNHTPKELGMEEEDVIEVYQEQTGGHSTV
STEP block: blocks human striatal-enriched tyrosine phosphatase; recombinant STEP, OMFP fluorogenic substrate, fluorescence; 360,000 tested, 0.25% active; AID 588621; inhibition, % at 20 µM; P54829;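 active = inhibition at 20 µM, scaled per plate between control wells, above about 37%, limit read from the data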
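medium = Bis-Tris buffer pH 6.0, 2.5 mM DTT, 0.005% Tween 20 | test system = STEP (striatal-enriched tyrosine phosphatase) enzyme, cell-free | measure = normalized % inhibition | compound dosing = 20 µM, 1% DMSO | also added = 25 µM OMFP | schedule = reaction 20 min, ambient temperature | measured by = fluorescence read at 480 nm ex / 540 nm em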
CSN inh: CSN deneddylation inhibition; Q92905; Purified CSN, SCF-Nedd8-OG deneddylation, fluorescence polarization; inhibition, % at 12.5 µM; 360,000 tested, 0.38% active; AID 651999;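 active = pattern-corrected inhibition above about 35%, with an unprinted fluorescence ratio check between 0.5 and 1.5, limit read from the data, passing the limit was not always enough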
Target sequence (Q92905 whole entry, looked up, one chain of several): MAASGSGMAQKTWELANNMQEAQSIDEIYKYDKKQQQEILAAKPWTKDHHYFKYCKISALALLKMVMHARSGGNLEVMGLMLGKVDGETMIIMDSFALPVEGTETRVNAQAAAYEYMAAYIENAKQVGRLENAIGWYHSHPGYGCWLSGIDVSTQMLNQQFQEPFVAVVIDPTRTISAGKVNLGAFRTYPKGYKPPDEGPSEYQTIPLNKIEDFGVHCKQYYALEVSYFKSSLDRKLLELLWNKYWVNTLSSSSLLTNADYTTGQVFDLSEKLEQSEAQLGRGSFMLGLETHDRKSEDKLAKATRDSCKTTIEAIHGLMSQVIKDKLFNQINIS
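Test system: purified human Csn5 enzyme expressed in HEK293T cells. Amount: 0.24 nM enzyme. Reagent: SCFSkp2-Nedd8OG substrate at 10 nM final. Schedule: 90 min incubation of compound, enzyme and substrate at room temperature. Detection: fluorescence polarization. Read-out: % inhibition of substrate cleavage by Csn5.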
CSN5 deneddyl: validation of inhibitors of human CSN-mediated cullin deneddylation. shares compounds with CSN inh. Csn5 deneddylation of SCF-Nedd8OG, fluorescence polarization, 90 min. inhibition, % at 16.6 µM. 540 tested, 62% active. AID 720654
MMP2 cntr CSN: counter-screen for CSN deneddylation inhibitors: human MMP-2 inhibition | inhibition, % at 16.6 µM | 540 tested, 33% active | shares compounds with CSN inh | recombinant MMP-2, FRET substrate fluorescence, 60 min;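 active = corrected plate-normalized z-score of 5 or more, or -5 or less, or inhibition of 15% or more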
Thrombin counter: blocks bovine thrombin in a CSN deneddylation counter-screen. shares compounds with CSN inh. bovine thrombin cleavage of Ub4-pepOG, fluorescence polarization. inhibition, % at 16.6 µM. 540 tested, 49% active. AID 720656;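 active = inhibition at or above a set limit, with a fluorescence interference ratio between 0.5 and a set maximum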
Large screens that a line does not name were inactive (follow-up assays come after a bar, where shown); ! = not active in a repeat. This is a sample that favours compounds with a hit; in the whole collection about 1.9% have one here. Rule as the data show it, unless noted: active = inhibition above about 50%; inactive = the rest.

CCOc1ccc(N2CC(C(=O)Nc3cccc(S(=O)(=O)N4CCOCC4)c3)CC2=O)cc1 (stereo not drawn)	none (no result: Scp-1 inhibitor)
O=c1oc(/C=C/c2ccc([N+](=O)[O-])s2)nc2ccccc12	CSN inh 50.0 | CSN5 deneddyl 189.4 | MMP2 cntr CSN inactive | Thrombin counter 25.1
CCC(=O)N1CCC(C)(C(=O)Nc2ccc3c(c2)OCO3)C1 (stereo not drawn)	none (no result: Scp-1 inhibitor)
CCN1CCN(Cc2ccc(NC(=O)c3cc(NC(=O)c4cncc(-c5ccc(C#N)cc5)c4)cc(OC)c3)cc2C(F)(F)F)CC1	CSN inh 138.0! | CSN5 deneddyl inactive | MMP2 cntr CSN 16.6 | Thrombin counter inactive
O=C(Nc1cccc(-c2nc3ccccc3[nH]2)c1)c1cccc(NC(=O)c2ccco2)c1	CSN inh 57.0 | CSN5 deneddyl inactive | MMP2 cntr CSN inactive | Thrombin counter inactive
Cn1cccc1/C=C1\CC(C(C)(C)C)C/C(=C\c2cccn2C)C1=O (stereo not drawn)	CSN inh 97.3 | CSN5 deneddyl 92.8 | MMP2 cntr CSN -33.7 | Thrombin counter inactive
O=C(O)CCN1C(=O)c2ccc(NC(=O)c3ccco3)cc2C1=O	none
CCCCn1c(NC(=O)c2ccc(Br)o2)c(S(=O)(=O)c2ccccc2)c2nc3ccccc3nc21	SUMO1-SIM PPI 46.7, CSN inh 48.3 | CSN5 deneddyl 101.2 | MMP2 cntr CSN inactive | Thrombin counter inactive
COc1cnc(-c2ccccn2)nc1Sc1ccc(F)cc1	none
COc1ccc(/C=C2\SC(=S)N(c3cccnc3)C2=O)cc1	none
COc1ccccc1N1N=C(c2ccc([N+](=O)[O-])cc2)CC1c1ccccc1 (stereo not drawn)	CSN inh 38.2 | CSN5 deneddyl 106.7 | MMP2 cntr CSN inactive | Thrombin counter 25.0
CCCn1nc([N+](=O)[O-])c(C(C#N)c2nc3ccccc3o2)c(Cl)c1=O (stereo not drawn)	none
O=C(CC[C@H]1O[C@@H](n2cnc3c(NC(=O)c4ccccc4)ncnc32)[C@H](O)[C@@H]1O)NCc1cccc2ccccc12	none (no result: Scp-1 inhibitor)
O=C(c1ccco1)N(CCO)Cc1cc2cc3c(cc2[nH]c1=O)OCO3	none
Cc1nc(SCc2nc3cc(Cl)c(F)cc3[nH]2)c2oc3ccccc3c2n1	CSN inh 35.6 | CSN5 deneddyl 85.8 | MMP2 cntr CSN inactive | Thrombin counter inactive
CCOC(=O)CN1C(=O)N[C@@H](c2ccc(Br)cc2)C(C(=O)OC)=C1C	none
O=C(CN1C(=O)/C(=C/c2ccco2)SC1=S)Nc1ccc(C(=O)O)c(O)c1	DNMT1 inh 94.8, SUMO1-SIM PPI 77.5, STEP block 63.8, CSN inh 61.3 | CSN5 deneddyl 54.3 | MMP2 cntr CSN 17.9 | Thrombin counter 30.1
CCCCCCCCCCCCCCCC[n+]1cccc2ccccc21	Scp-1 inhibitor 75.2, SUMO1-SIM PPI 82.8, CSN inh 35.5 | CSN5 deneddyl 65.1 | MMP2 cntr CSN 17.2 | Thrombin counter inactive
O=C(CSc1nnc(CNC(=O)c2c(F)cccc2F)o1)NCCc1ccccc1	none
Clc1cc(Cl)cc(Nc2ccccc2CN(C/C=C/c2ccc3c(c2)OCO3)Cc2ccccc2)c1	none (no result: Scp-1 inhibitor)
Cc1ccc(C2=NOC(=O)/C2=C\C=C\c2ccccc2)cc1	SUMO1-SIM PPI 41.0, CSN inh 35.1 | CSN5 deneddyl 102.7 | MMP2 cntr CSN inactive | Thrombin counter inactive
